Results published in ChEMBL document CHEMBL2401716, “Design and stereoselective synthesis of novel isosteviol-fused pyrazolines and pyrazoles as potential anticancer agents” (Eur J Med Chem, 2013).

Key:
Type in all cases: functional, cell-based
[1] = test system: HeLa; test: Antiproliferative activity against human HeLa cells after 48 hrs by MTT assay
In short: (§1)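 Cells seeded in 96-well plates and exposed to compounds for 48 h at 37 °C, 5% CO2. MTT (0.5 mg/mL) then added for 4 h. Supernatant removed, formazan dissolved in DMSO, and OD read at 570 nm. Cisplatin served as positive control.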

[2] = test system: A549; test: Antiproliferative activity against human A549 cells after 48 hrs by MTT assay; conditions: A549, 48 h; in short: as §1
[3] = test system: Raji; test: Antiproliferative activity against human Raji cells after 48 hrs by MTT assay
In short: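 Human B-lymphoma Raji line kept in RPMI-1640 with 10% FBS and 100 U/mL penicillin at 37 °C, 5% CO2, humidified. Cells were plated in 96 wells and treated with compounds for 48 h. MTT (0.5 mg/mL) was added for 4 h, then formazan was taken up in DMSO after supernatant removal and read at 570 nm. Cisplatin served as positive control.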

[4] = test system: SGC-7901; test: Antiproliferative activity against human SGC7901 cells after 48 hrs by MTT assay; conditions: SGC-7901, 48 h; in short: as §1

| Compound | IC50 [1] [µM] | IC50 [2] [µM] | IC50 [3] [µM] | IC50 [4] [µM] |
| --- | --- | --- | --- | --- |
| CCOC(=O)[C@]1(C)CCC[C@@]2(C)[C@@H]3CC[C@@]4(C)C[C@]3(CC[C@@H]21)[C@@H]1CN(c2c(C)cccc2C)N=C14 | 28.8 | 17.6 | 5.63 | 16.6 |
| CCOC(=O)[C@]1(C)CCC[C@@]2(C)[C@@H]3CC[C@@]4(C)C[C@]3(CC[C@@H]21)[C@@H]1CN(c2ccc(Cl)cc2)N=C14 | > 50 | > 50 | > 50 | > 50 |
| CCOC(=O)[C@]1(C)CCC[C@@]2(C)[C@@H]3CC[C@@]4(C)C[C@]3(CC[C@@H]21)c1cnn(-c2cc(F)ccc2F)c14 | > 50 | > 50 | 7.11 | > 50 |
| CCOC(=O)[C@]1(C)CCC[C@@]2(C)[C@@H]3CC[C@@]4(C)C[C@]3(CC[C@@H]21)[C@@H]1CN(c2cccc(Cl)c2)N=C14 | > 50 | > 50 | 4.57 | > 50 |
| CCOC(=O)[C@]1(C)CCC[C@@]2(C)[C@@H]3CC[C@@]4(C)C[C@]3(CC[C@@H]21)c1cnn(-c2ccc(C)cc2)c14 | > 50 | 18.8 | 8.61 | 34.9 |
| C[C@@]12CC[C@@H]3[C@@](CC[C@H]4[C@@]3(C)CCC[C@@]4(C)C(=O)O)(CC1=O)C2 [ISOSTEVIOL] | > 50 | > 50 | > 50 | > 50 |
| CCOC(=O)[C@]1(C)CCC[C@@]2(C)[C@@H]3CC[C@@]4(C)C[C@]3(CC[C@@H]21)[C@@H]1CN(c2ccc(Br)cc2)N=C14 | > 50 | > 50 | > 50 | > 50 |
| CCOC(=O)[C@]1(C)CCC[C@@]2(C)[C@@H]3CC[C@@]4(C)C[C@]3(CC[C@@H]21)c1cnn(-c2cc(C)ccc2C)c14 | 34.3 | 17.1 | 7.94 | 33 |
| CCOC(=O)[C@]1(C)CCC[C@@]2(C)[C@@H]3CC[C@@]4(C)C[C@]3(CC[C@@H]21)c1cnn(-c2ccccc2Cl)c14 | 34.6 | 21.5 | 10.1 | 25.4 |

Results, then the compound that gave them:

| IC50 [1] [µM] | IC50 [2] [µM] | IC50 [3] [µM] | IC50 [4] [µM] | Compound |
| --- | --- | --- | --- | --- |
| > 50 | 11.6 | > 50 | > 50 | CCOC(=O)[C@]1(C)CCC[C@@]2(C)[C@@H]3CC[C@@]4(C)C[C@]3(CC[C@@H]21)[C@@H]1CN(c2c(Cl)cccc2Cl)N=C14 |
| 34.9 | 33.2 | 5.7 | 27.1 | CCOC(=O)[C@]1(C)CCC[C@@]2(C)[C@@H]3CC[C@@]4(C)C[C@]3(CC[C@@H]21)c1cnn(-c2c(Cl)cccc2Cl)c14 |
| > 50 | > 50 | 22.9 | > 50 | CCOC(=O)[C@]1(C)CCC[C@@]2(C)[C@@H]3CC[C@@]4(C)C[C@]3(CC[C@@H]21)[C@@H]1CN(c2ccc(Cl)cc2Cl)N=C14 |
| > 50 | 28.3 | 14 | > 50 | CCOC(=O)[C@]1(C)CCC[C@@]2(C)[C@@H]3CC[C@@]4(C)C[C@]3(CC[C@@H]21)[C@@H]1CN(c2ccccc2)N=C14 |
| > 50 | > 50 | 25.6 | > 50 | CCOC(=O)[C@]1(C)CCC[C@@]2(C)[C@@H]3CC[C@@]4(C)C[C@]3(CC[C@@H]21)[C@@H]1CN(c2cc(Cl)ccc2Cl)N=C14 |
| 13.5 | 3.18 | 1.09 | 2.71 | CCOC(=O)[C@]1(C)CCC[C@@]2(C)[C@@H]3CC[C@@]4(C)C[C@]3(CC[C@@H]21)c1cnn(-c2ccc(Cl)cc2Cl)c14 |
| > 50 | 26.5 | 3.27 | 34.9 | CCOC(=O)[C@]1(C)CCC[C@@]2(C)[C@@H]3CC[C@@]4(C)C[C@]3(CC[C@@H]21)c1cnn(-c2cccc(Br)c2)c14 |
| > 50 | > 50 | 8.36 | 32.5 | CCOC(=O)[C@]1(C)CCC[C@@]2(C)[C@@H]3CC[C@@]4(C)C[C@]3(CC[C@@H]21)[C@@H]1CN(c2ccc(C)c(C)c2)N=C14 |
| > 50 | > 50 | 17.1 | > 50 | CCOC(=O)[C@]1(C)CCC[C@@]2(C)[C@@H]3CC[C@@]4(C)C[C@]3(CC[C@@H]21)c1cnn(-c2ccc(Cl)c(Cl)c2)c14 |
| > 50 | > 50 | 25.1 | > 50 | CCOC(=O)[C@]1(C)CCC[C@@]2(C)[C@@H]3CC[C@@]4(C)C[C@]3(CC[C@@H]21)[C@@H]1CN(c2cccc(Br)c2)N=C14 |
| > 50 | > 50 | 5.13 | > 50 | CCOC(=O)[C@]1(C)CCC[C@@]2(C)[C@@H]3CC[C@@]4(C)C[C@]3(CC[C@@H]21)c1cnn(-c2cccc(Cl)c2Cl)c14 |
| > 50 | 19.2 | 3.4 | 35.8 | CCOC(=O)[C@]1(C)CCC[C@@]2(C)[C@@H]3CC[C@@]4(C)C[C@]3(CC[C@@H]21)c1cnn(-c2cccc(F)c2)c14 |
| 43.3 | 16.5 | 6.55 | 18.7 | CCOC(=O)[C@]1(C)CCC[C@@]2(C)[C@@H]3CC[C@@]4(C)C[C@]3(CC[C@@H]21)c1cnn(-c2ccc(C)cc2C)c14 |
